ChEMBL document CHEMBL1127734, “Selective ligands for rat A3 adenosine receptors: structure-activity relationships of 1,3-dialkylxanthine 7-riboside derivatives” (J Med Chem, 1994)

Key:
[1] = target: Adenosine receptors; A1 & A3 (Rattus norvegicus) (UniProt P25099+P28647); assay: Selectivity ratio (Ki's)for A1 and A3 receptors in rat brain; assay type: tissue-based
Method in brief: (§1)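 Ratio of Ki values from rat A1 (cortical, [3H]PIA) or A2a (striatal, [3H]CGS 21680) binding over Ki from rat A3 binding ([125I]AB-MECA, CHO membranes). Where one value is only a percent displacement, a conservative boundary estimate of the ratio is given.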

[2] = target: Adenosine receptor A2a and A3 (Rattus norvegicus) (UniProt P30543+P28647); assay: Selectivity for A2a and A3 receptors in rat brain as ratio of Ki; assay type: tissue-based; method in brief: as §1
Sequence of Adenosine receptor A2a and A3 (Rattus norvegicus) (P30543 whole entry, looked up, one chain of several): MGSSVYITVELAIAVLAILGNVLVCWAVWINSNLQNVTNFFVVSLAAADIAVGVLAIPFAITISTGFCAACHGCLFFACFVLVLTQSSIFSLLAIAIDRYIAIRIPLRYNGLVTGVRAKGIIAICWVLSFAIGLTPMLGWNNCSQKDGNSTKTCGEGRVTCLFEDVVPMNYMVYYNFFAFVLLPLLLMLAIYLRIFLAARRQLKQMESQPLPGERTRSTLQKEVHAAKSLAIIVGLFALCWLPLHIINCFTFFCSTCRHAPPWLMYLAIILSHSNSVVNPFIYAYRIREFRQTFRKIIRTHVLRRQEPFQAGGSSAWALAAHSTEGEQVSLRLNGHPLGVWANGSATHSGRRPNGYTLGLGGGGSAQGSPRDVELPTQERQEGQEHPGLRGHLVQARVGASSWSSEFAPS

[3] = target: T1, Adenosine receptor A3 (Rattus norvegicus, UniProt P28647); assay: Displacement of specific [125]AB-MECA binding in membranes of CHO cells stably transfected with the rat A3-cDNA; assay type: cell membranes
T1 sequence (P28647 whole entry): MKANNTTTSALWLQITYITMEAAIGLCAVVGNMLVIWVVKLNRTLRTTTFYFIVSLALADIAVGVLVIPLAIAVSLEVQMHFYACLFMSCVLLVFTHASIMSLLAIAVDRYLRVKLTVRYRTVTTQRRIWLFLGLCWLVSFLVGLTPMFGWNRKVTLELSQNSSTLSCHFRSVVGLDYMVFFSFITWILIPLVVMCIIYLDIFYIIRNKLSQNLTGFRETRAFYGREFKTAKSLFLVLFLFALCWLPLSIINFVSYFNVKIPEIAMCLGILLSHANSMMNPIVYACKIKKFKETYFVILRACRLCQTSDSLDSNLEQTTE

[4] = target: T2, Adenosine receptor A1 (Rattus norvegicus, UniProt P25099); assay: Tested for the displacement of specific [3H]PIA in rat brain membranes of A1 receptor; assay type: cell membranes
T2 sequence (P25099 whole entry): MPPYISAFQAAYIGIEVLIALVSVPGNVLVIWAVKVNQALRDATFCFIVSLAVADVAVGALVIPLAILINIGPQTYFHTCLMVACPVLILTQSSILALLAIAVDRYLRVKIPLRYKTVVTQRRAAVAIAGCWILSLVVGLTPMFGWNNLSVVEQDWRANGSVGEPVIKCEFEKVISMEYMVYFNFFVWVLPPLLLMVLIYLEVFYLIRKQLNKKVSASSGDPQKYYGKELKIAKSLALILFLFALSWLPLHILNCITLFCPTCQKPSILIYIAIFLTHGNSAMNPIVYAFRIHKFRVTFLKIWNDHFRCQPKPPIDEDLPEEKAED

[5] = target: Adenosine receptor A2a (Rattus norvegicus, UniProt P30543); assay: Displacement of specific [3H]- CGS-21680 in rat striatal membranes A2a receptor; assay type: cell membranes, Membrane
Sequence of Adenosine receptor A2a (P30543 whole entry): as the sequence (P30543 whole entry, looked up, one chain of several) above
Method in brief: (§2)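 Rat striatal membranes; [3H]CGS 21680 binding at A2a receptors. Adenosine deaminase (3 units/mL) present during membrane preparation, which includes a 30 °C, 30 min incubation, and during radioligand incubation.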

[6] = target: Adenosine receptor A2a (Rattus norvegicus) (UniProt P30543); assay: Displacement of specific [3H]- CGS-21680 in rat striatal membranes A2a receptor at 10e-4 M concentration; assay type: cell membranes; conditions: Membrane
Sequence of Adenosine receptor A2a (Rattus norvegicus) (P30543 whole entry): as the sequence (P30543 whole entry, looked up, one chain of several) above

[7] = target: T3, Adenosine receptor A1 (Rattus norvegicus) (UniProt P25099); assay: Percent displacement of [3H]PIA from A1 receptor of rat brain membrane at 10e-4 M
T3 sequence (whole entry): T2 sequence (P25099 whole entry)
Method in brief: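 A1 receptor binding in rat cortical membranes with [3H]-(R)-PIA. Adenosine deaminase (3 units/mL) present during membrane preparation, which includes a 30 °C, 30 min incubation, and during radioligand incubation. Result given as displacement of specific binding, as Ki or as percent displacement at the stated concentration.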

[8] = target: Adenosine receptor A2a (Rattus norvegicus) (UniProt P30543); assay: Displacement of [3H]CGS-21680 from A2a receptor of rat striatal membrane at 10e-5 M; method in brief: as §2
[9] = target: Adenosine receptor A2a (Rattus norvegicus) (UniProt P30543); assay: Displacement of [3H]CGS-21680 from A2a receptor of rat striatal membrane at 10e-4 M; method in brief: as §2
[10] = target: Adenosine receptor A2a (Rattus norvegicus) (UniProt P30543); assay: Displacement of [3H]- CGS-21680 from A2a receptor of rat striatal membrane at 3*10e-4 M; method in brief: as §2

| Structure (SMILES) | Selectivity ratio [1] | Selectivity ratio [2] | Ki [3] [µM] | Ki [4] [µM] | Ki [5] [µM] | inhibition [6] [%] | inhibition [7] [%] | inhibition [8] [%] | inhibition [9] [%] | inhibition [10] [%] |
| --- | --- | --- | --- | --- | --- | --- | --- | --- | --- | --- |
| CCCCCn1c(=O)c2c(ncn2C2O[C@H](CO)[C@@H](O)[C@H]2O)n(CCCCC)c1=O (some centres not stated) | 1.8 | 9.8 | 4.81 | 8.79 | 47.3 |  |  |  |  |  |
| COc1nc2c(c(=O)n(C)c(=O)n2C)n1C1O[C@H](CO)[C@@H](O)[C@H]1O (some centres not stated) | > 1 | > 1 | 0.074 |  |  | 4 | 21 |  |  |  |
| CCCCn1c(=O)c2c(ncn2C2O[C@H](CO)[C@@H](O)[C@H]2O)n(CCCC)c1=S (some centres not stated) | 1.6 | 3 | 1.4 | 2.25 | 4.25 |  |  |  |  |  |
| CCCCn1c(=O)c2c(ncn2C2O[C@H](CO)[C@@H](O)[C@H]2O)n(Cc2ccccc2)c1=O (some centres not stated) | 0.17 | 0.67 | 12.9 | 2.19 | 8.67 |  |  |  |  |  |
| CCCCn1c(=O)c2c(ncn2C2O[C@H](C(N)=O)[C@@H](O)[C@H]2O)n(CCCC)c1=O (some centres not stated) | 0.2 | 3.6 | 15.3 |  | 54.9 |  |  |  |  |  |
| CCCCn1c(=O)c2c(ncn2C2O[C@H](C(=O)N(C)C)[C@@H](O)[C@H]2O)n(CCCC)c1=O (some centres not stated) | 0.04 | 0.23 | 228 | 9.1 | 53.5 |  |  |  |  |  |
| CCCCn1c(=O)c2c(ncn2C2O[C@H](CO)[C@@H](O)[C@H]2O)n(CCCC)c1=O (some centres not stated) | 0.69 | 3.2 | 6.03 | 4.19 | 19.5 |  |  |  |  |  |

Other lines, results leading:

| Selectivity ratio [1] | Selectivity ratio [2] | Ki [3] [µM] | Ki [4] [µM] | Ki [5] [µM] | inhibition [6] [%] | inhibition [7] [%] | inhibition [8] [%] | inhibition [9] [%] | inhibition [10] [%] | Structure (SMILES) |
| --- | --- | --- | --- | --- | --- | --- | --- | --- | --- | --- |
| 4.3 | > 1 | 2.63 |  |  | 2 |  |  |  |  | CCCCCn1c(=O)c2c(ncn2C2O[C@H](C(=O)NC)[C@@H](O)[C@H]2O)n(CCCCC)c1=O (some centres not stated) |
| 0.23 |  | 43 | 9.75 |  |  |  | 7.8 |  |  | CCCCCCn1c(=O)c2c(ncn2C2O[C@H](CO)[C@@H](O)[C@H]2O)n(CCCCCC)c1=O (some centres not stated) |
| 3 | > 10 | 10.3 | 30.8 |  | 0 |  |  |  |  | CCCCCCn1c(=O)c2c(ncn2C2O[C@H](C(=O)NC)[C@@H](O)[C@H]2O)n(CCCCCC)c1=O (some centres not stated) |
| 0.3 | > 1 | 89.4 | 27 |  |  |  |  | 2 |  | Cn1c(=O)c2c(ncn2C2O[C@H](CO)[C@@H](O)[C@H]2O)n(C)c1=O (some centres not stated) |
| 1.2 | > 1 | 3.23 | 3.72 |  |  |  |  |  | 0 | CCCCn1c(=O)c2c(ncn2C2O[C@H](C(=O)OC)[C@@H](O)[C@H]2O)n(CCCC)c1=O (some centres not stated) |
| 0.2 | > 1 | 81.2 | 15.9 |  | 32 |  |  |  |  | CCCn1c(=O)c2c(ncn2C2O[C@H](CO)[C@@H](O)[C@H]2O)n(CCC)c1=O (some centres not stated) |
| 10 | 63 | 0.602 | 6.21 | 38.1 |  |  |  |  |  | CCCCn1c(=O)c2c(ncn2C2O[C@H](C(=O)NCC)[C@@H](O)[C@H]2O)n(CCCC)c1=O (some centres not stated) |
